High-throughput results (PubChem BioAssay)
Granule exo inh = blocks lytic granule exocytosis; TALL-104 LAMP-1 surface exposure, flow cytometry; cells stimulated with thapsigargin and PMA; inhibition, % at 10 µM; 360,000 compounds, 0.66% hits; AID 651702;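 active means inhibition above about 55%, limit read from the data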
Bfl-1 A1 inh = inhibitors of the anti-apoptotic protein A1, read as caspase activation | MEF A1-2A-BIM cells, Caspase-Glo 3/7 luminescence, 3 h; percent of clofoctol response, vehicle zero | caspase activation, % (test concentration not listed) | 330,000 compounds, 0.066% hits | AID 2462;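 active means over half of replicate activation scores above 10%, or exactly half above 10 with the replicate mean above 10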
NTR1 ag = agonists of human neurotensin receptor NTR1; P30989; NTR1-U2OS beta-arrestin-GFP spot imaging, agonist mode; activation, % at 20 µM; 330,000 compounds, 0.17% hits;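 active means activation at or above 40% of the spot to cytoplasm intensity ratio, with at least 20 cells analyzed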;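 further: 0% = DMSO without peptide and 100% = 100 nM NTR1 peptide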
MC4R antagonist = blocks human MC4R cAMP signaling | P32245 | MC4R-expressing cells, MTII-stimulated cAMP, LANCE TR-FRET | inhibition, % at 6.5 µM | 360,000 compounds, 0.48% hits;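 active means inhibition above its plate's cutoff, the mean of tested wells on that plate plus 3 SD, cut at about 29% in these data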;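 further: 0% = Melanotan II alone and 100% = Melanotan II plus saturating MCL0020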
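System – human MC4R-expressing U2OS cells · Also added – Melanotan II · Dosing – one concentration, 6.5 µM nominal · Timing – 30-min compound, 1-h challenge, 1-h detection, room temperature · Measured by – Eu-cAMP/anti-cAMP TR-FRET, emission 671 nm · Replicates – singlicate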
MC4R barr agon = human MC4R agonism via beta-arrestin | activation, % at 8.9 µM | P32245 | AID 540308 | U2OS MC4R beta-arrestin complementation, luminescence; percent of melanotan II response, DMSO zero | 360,000 compounds, 0.98% hits;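 active means activation above a per-plate cutoff, the mean activation of sample wells on that plate plus 3 SD, cut at about 8% in these data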
HGIII-sPLA2 inh = Inhibits HGIII-sPLA2 liposome hydrolysis, primary screen; Q9NZ20; QFRET BODIPY PC-A2 liposome hydrolysis, fluorescence; inhibition, % at 12.2 µM; 370,000 compounds, 0.56% hits; AID 743126;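 active means inhibition above mean plus 3 SD of compounds lying within the high and low control bounds, cut at about 19% in these data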;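 further: 0% = median of test compound wells and 100% = no enzyme DMSO wells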
Target sequence (Q9NZ20 whole entry, looked up): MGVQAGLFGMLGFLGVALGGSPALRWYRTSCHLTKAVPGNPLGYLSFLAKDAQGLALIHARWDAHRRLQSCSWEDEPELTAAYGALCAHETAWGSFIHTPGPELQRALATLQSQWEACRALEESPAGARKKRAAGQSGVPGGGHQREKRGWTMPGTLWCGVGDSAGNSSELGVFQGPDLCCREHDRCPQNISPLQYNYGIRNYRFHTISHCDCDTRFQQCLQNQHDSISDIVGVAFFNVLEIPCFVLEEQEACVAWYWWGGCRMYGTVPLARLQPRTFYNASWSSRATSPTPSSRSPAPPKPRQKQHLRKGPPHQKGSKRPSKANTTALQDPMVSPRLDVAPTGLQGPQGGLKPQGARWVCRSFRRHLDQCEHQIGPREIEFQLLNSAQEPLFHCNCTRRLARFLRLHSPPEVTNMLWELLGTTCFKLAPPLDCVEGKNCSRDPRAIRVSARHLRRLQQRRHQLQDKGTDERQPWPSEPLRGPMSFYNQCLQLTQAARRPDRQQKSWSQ
cAMP nonselect = counter-screen for MC4R antagonists: nonselective cAMP signaling inhibitors. shares compounds with MC4R antagonist. 1,600 compounds, 26% hits. inhibition, % at 6.5 µM. parental U2OS, forskolin cAMP, LANCE TR-FRET;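 active means mean inhibition over triplicates above the low-control well mean plus 3 SD, set per campaign, cut at about 13% in these data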;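 further: signal is single emission at 671 nm which falls as cellular cAMP rises; 0% = forskolin-stimulated wells and 100% = buffer without forskolin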
MC4R antag conf = human MC4R cAMP antagonism confirmation | shares compounds with MC4R antagonist | inhibition, % at 6.5 µM | MC4R-expressing cells, MTII-stimulated cAMP, TR-FRET | 1,600 compounds, 27% hits; in the data active means inhibition above about 29%;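 further: 0% = agonist stimulated wells alone and 100% = agonist stimulated wells plus saturating reference antagonist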
MC4R barr ag = human MC4R beta-arrestin agonism confirmation; shares compounds with MC4R barr agon; AID 602192; 2,400 compounds, 31% hits; activation, % at 8.9 µM; U2OS MC4R beta-arrestin recruitment, luminescence; scaled DMSO 0%, Melanotan II 100%;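 active means mean activation across replicates above the hit cutoff set in the earlier primary screen, cut at about 8% in these data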
MOR DOR agonist = OPRM1-OPRD1 heterodimer agonism counter-screen; 2,400 compounds, 5.8% hits; shares compounds with MC4R barr agon; U2OS PathHunter beta-arrestin, beta-gal luminescence; percent of deltorphin B response, DMSO zero; activation, % at 9.2 µM;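 active means mean activation across replicates exceeds the hit threshold derived in the earlier primary screen, cut at about 18% in these data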;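 further: 100% = deltorphin B at 0.9 µM final and 0% = DMSO alone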
Granule exo CP1 = lytic granule exocytosis inhibition; shares compounds with Granule exo inh; TALL-104 cells, LAMP-1 externalization, flow cytometry; stimulated with PMA plus thapsigargin; inhibition, % at 10 µM; 1,500 compounds, 11% hits; AID 651954; in the data active means inhibition above about 60%;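 further: 0% = stimulated vehicle wells and 100% = unstimulated wells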
hGIII sPLA2 conf = human GIII-sPLA2 inhibition, confirmation | shares compounds with HGIII-sPLA2 inh | recombinant hGIII-sPLA2, BODIPY PC-A2 QFRET fluorescence | inhibition, % at 12.2 µM | 2,000 compounds, 34% hits | AID 743280;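 active means mean inhibition across triplicates above the hit cutoff set in the earlier primary screen, cut at about 19% in these data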;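 further: 0% = enzyme with DMSO and 100% = DMSO wells lacking enzyme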
535nm interf = 535nm fluorescence interference, HGIII-sPLA2 counter-screen | shares compounds with HGIII-sPLA2 inh | BODIPY FL product fluorescence interference, QFRET | inhibition, % at 12.2 µM | 2,000 compounds, 8.5% hits | AID 743282;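 active means average inhibition above the solvent-only control mean plus 3 SD, cut at about 6% in these data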;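 further: 0% = DMSO with substrate plus product and 100% = DMSO with substrate alone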
535nm interf DR = 535nm optical interference dose response, HGIII-sPLA2 counter-screen; BODIPY FL product fluorescence interference, cell-free; shares compounds with HGIII-sPLA2 inh; 240 tested, under 10 active; IC50, µM;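 active means IC50 at or below 10 µM; inactive means IC50 above 10 µM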
Starred values were filed as active, the others as inactive; . = not tested or not shown. This is a sample that favours compounds with a hit; in the whole collection about 2.5% have one here.

SMILES	Granule exo inh	Bfl-1 A1 inh	NTR1 ag	MC4R antagonist	MC4R barr agon	HGIII-sPLA2 inh	others
O=C(N1CCC(C(O)(c2ccccc2)c2ccccc2)CC1)n1ncc(C(O)(c2ccccc2)c2ccccc2)n1	.	.	.	.	.	-12
O=C(O)CCn1cc(-c2ccc(Cl)cc2)nc1-c1ccncc1	-5	0	0	4	4	9
CC(C)(C)n1nnnc1C(c1cccnc1)N1CCN(c2cccc(C(F)(F)F)c2)CC1 (stereo not given)	-2	-1	1	20	-1	-4
COc1ccc(-c2nc(NC(=O)c3n[nH]c(=O)c4ccccc34)sc2C)cc1	-6	6.7*	6	5	14*	0	MC4R barr ag=6;MOR DOR agonist=4
Cc1cccc(-n2c(-c3ccoc3C)n[nH]c2=S)c1	3	0	-2	30*	1	20*	cAMP nonselect=4;MC4R antag conf=0;hGIII sPLA2 conf=36*;535nm interf=-1;535nm interf DR=>122
COc1ccc(C)cc1NC(=S)NNC(=O)c1ccccc1Cl	-4	-1	2	0	-2	12
COc1cc(CN2CCCC(N3CCN(c4ccc(F)cc4)CC3)C2)ccc1F (stereo not given)	61*	1	2	30*	1	-4	cAMP nonselect=0;MC4R antag conf=5;Granule exo CP1=-14
CCCN(CCC)Cc1c(C(=O)N/N=C/c2ccc(C)o2)nnn1-c1nonc1N	-3	1	0	6	13*	-7	MC4R barr ag=3;MOR DOR agonist=14
CCOC(=O)N1CCN(C(=O)C[C@H]2C[C@@]3(C(=O)OC)C(=C[C@H](C(C)(C)C)O[C@@H]3C)N(Cc3ccc4c(c3)OCO4)C2=O)CC1	.	.	.	.	.	-4
COc1cc(/C=C/c2ccc3cccc([N+](=O)[O-])c3n2)ccc1OCC(=O)O	-1	-1	1	-8	-1	1
CN1CCN(S(=O)(=O)c2cccc([N+](=O)[O-])c2)CC1	2	0	-1	-2	-2	.
O=C(CCN1CCOCC1)c1ccc2c(c1)OCCO2	85*	0	1	30*	-1	4	cAMP nonselect=7;MC4R antag conf=24;Granule exo CP1=-8
O=C(Nc1ccc(N2CCN(c3ccc(O)cc3)CC2)cc1)Oc1ccccc1	0	0	0	-7	26*	-5	MC4R barr ag=-3;MOR DOR agonist=3
CN(Cc1ccccc1)Cc1cc(=O)oc2ccccc12	-3	.	.	.	.	1
CCOC(=O)[C@]12CCCC=C1N(Cc1ccc(OC)cc1)C(=O)[C@@H]2CC(=O)N1CCCCC1	.	.	.	.	.	8
C=CCN(C(=O)CCc1ccccc1OC)c1nc(-c2ccc(S(C)(=O)=O)cc2)cs1	83*	1	2	31*	1	-11	cAMP nonselect=0;MC4R antag conf=-3;Granule exo CP1=-12
Cc1ccc(OC(=O)c2sc(Cl)nc2C)cc1C	0	-1	16	36*	0	21*	cAMP nonselect=16*;MC4R antag conf=37*;hGIII sPLA2 conf=0;535nm interf=-6
Cn1cc(CCC(=O)NC2CC(C)(C)Cc3c2cnn3-c2ccc(F)cc2)cn1 (stereo not given)	29	.	2	-11	-2	-1
N#Cc1ccc(-c2ccc(OCC(=O)NCC(=O)Nc3ccc(F)c(F)c3F)cc2)cc1	16	-1	1	11	18*	-4	MC4R barr ag=0;MOR DOR agonist=8
COc1cccc(C(=O)Nc2ccc(NC(=O)c3ccco3)c(Cl)c2)c1	-1	-6	1	-5	-1	-11
CCN(CC)S(=O)(=O)c1ccc(C)c(NC(=O)CSc2ncc(C(F)(F)F)cc2Cl)c1	0	0	1	13	9.8*	-4	MC4R barr ag=6;MOR DOR agonist=4
CCN(CC(=O)NCc1ccc(F)cc1)C(=O)CN1CCN(c2ccc(OC)cc2)CC1	4	0	-1	0	-2	6
CCOc1ccc(NC(=O)c2cc(-c3ccc(Cl)cc3)nc3ccccc23)cc1	.	.	.	.	.	1
CSc1nc2ccc(NC(=O)COc3ccccc3F)cc2s1	-1	-8	2	1	10*	-5	MC4R barr ag=0;MOR DOR agonist=3
CCCc1c(C(=O)Nc2ccc(C(F)(F)F)cc2)cnn1-c1ccccc1	-2	0	0	-3	10*	-3	MC4R barr ag=-4;MOR DOR agonist=6
SMILES	Granule exo inh	Bfl-1 A1 inh	NTR1 ag	MC4R antagonist	MC4R barr agon	HGIII-sPLA2 inh	others
CC(C)CNC(=O)OCc1cn(Cc2ccc(Cl)cc2)nn1	.	.	.	.	.	7
COc1ccccc1N(C(C)=O)C1=C(Cl)C(=O)c2ccccc2C1=O	60*	.	.	98*	-4	21*	cAMP nonselect=50*;MC4R antag conf=13;hGIII sPLA2 conf=38*;535nm interf=6;535nm interf DR=>122
COc1cc([N+](=O)[O-])ccc1NC(=O)Nc1cnccn1	-3	0	0	20	1	8
O=C(Cc1ccccc1)Nn1c(-c2ccccc2)nc2ccccc2c1=O	-3	0	-1	8	-1	15
COc1cccc(-c2cnc3c(NC(C)=O)cc(-c4cc(OC)c(OC)c(OC)c4)cn23)c1	-1	.	.	12	29*	-6	MC4R barr ag=21*;MOR DOR agonist=1
CCN(CC)c1ccc(C(=C2C=CC(=[N+](CC)CC)C=C2)c2ccccc2)cc1	-15	.	.	64*	-3	63*	cAMP nonselect=34*;MC4R antag conf=67*;hGIII sPLA2 conf=75*;535nm interf=-16
O=C(COC(=O)c1ccccc1NC(=O)c1ccco1)Nc1ncc(Cl)cc1Cl	2	1	0	4	0	-7
N#C/C(=C(/O)COC(=O)CSc1ccc2ccccc2c1)c1nc2ccccc2[nH]1	-3	-2	0	11	7	-19
O=Cc1cn[nH]c1-c1ccccc1	4	0	3	21	-1	1
